Source: ChEMBL document CHEMBL4052671, “Design, synthesis, and evaluation of DNA topoisomerase II-targeted nucleosides” (Bioorg Med Chem, 2017)
Calls of active or inactive are those of the source. The calls are words filed in the database; no cut-off is given here.

Columns and labels:
[1] = target: T1, DNA topoisomerase 2-alpha (Homo sapiens, UniProt P11388); assay: Inhibition of recombinant human DNA topoisomerase-2alpha assessed as decrease in relaxation of supercoiled pBR322 DNA at […] after 30 mins by ethidium bromide staining based agarose gel electrophoresis relative to control
Outline: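 Topo II relaxation of supercoiled pBR322 (198 ng) with 1 U enzyme, 50 mM Tris-HCl pH 8, 120 mM KCl, 10 mM MgCl2, 0.5 mM ATP, 0.5 mM DTT, drug in <10% DMSO; 37 °C for 30 min; products run on 1% agarose in TAE, ethidium-stained, scanned; supercoiled DNA area quantified.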

[2] = target: T1, DNA topoisomerase 2-alpha; assay: Inhibition of recombinant human DNA topoisomerase-2alpha assessed as decrease in relaxation of supercoiled pBR322 DNA after 30 mins by ethidium bromide staining based agarose gel electrophoresis
[3] = target: T1, DNA topoisomerase 2-alpha; assay: Poison activity at recombinant human DNA topoisomerase-2alpha assessed as linear DNA formation using supercoiled pBR322 DNA as substrate at 200 uM after 30 mins by ethidium bromide staining based agarose gel electrophoresis
Outline: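 Cleavage reactions: 200 ng pBR322, 6 U topo II, 30 mM Tris-HCl pH 7.6, 60 mM NaCl, 8 mM MgCl2, 3 mM ATP, 15 mM mercaptoethanol, drug in 10% DMSO; 37 °C, 30 min; SDS/proteinase K 60 min, 37 °C; 1% agarose in TBE with 0.1% SDS and ethidium bromide; linear DNA scored.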

[4] = test system: PC-3; assay: Growth inhibition of human PC3 cells incubated for 48 hrs by sulforhodamine B assay; assay type: functional; conditions: PC-3, 48 h
[5] = test system: A549; assay: Growth inhibition of human A549 cells incubated for 48 hrs by sulforhodamine B assay; assay type: functional; conditions: A549, 48 h
[6] = test system: DMS-273; assay: Growth inhibition of human DMS273 cells incubated for 48 hrs by sulforhodamine B assay; assay type: functional; conditions: DMS-273, 48 h
[7] = test system: OVCAR-8; assay: Growth inhibition of human OVCAR8 cells incubated for 48 hrs by sulforhodamine B assay; assay type: functional; conditions: OVCAR-8, 48 h
[8] = test system: SNB-78; assay: Growth inhibition of human SNB78 cells incubated for 48 hrs by sulforhodamine B assay; assay type: functional; conditions: SNB-78, 48 h
[9] = test system: NCI-H23; assay: Growth inhibition of human NCI-H23 cells incubated for 48 hrs by sulforhodamine B assay; assay type: functional; conditions: NCI-H23, 48 h
[10] = test system: NCI-H522; assay: Growth inhibition of human NCI-H522 cells incubated for 48 hrs by sulforhodamine B assay; assay type: functional; conditions: NCI-H522, 48 h
[11] = test system: NCI-H226; assay: Growth inhibition of human NCI-H226 cells incubated for 48 hrs by sulforhodamine B assay; assay type: functional; conditions: NCI-H226, 48 h
[12] = Growth inhibition of human HBC5 cells incubated for 48 hrs by sulforhodamine B assay; assay type: functional; conditions: HBC5, 48 h
[13] = test system: DMS-114; assay: Growth inhibition of human DMS114 cells incubated for 48 hrs by sulforhodamine B assay; assay type: functional; conditions: DMS-114, 48 h
[14] = test system: DU-145; assay: Growth inhibition of human DU145 cells incubated for 48 hrs by sulforhodamine B assay; assay type: functional; conditions: DU-145, 48 h
[15] = test system: St-4; assay: Growth inhibition of human St-4 cells incubated for 48 hrs by sulforhodamine B assay; assay type: functional; conditions: St-4, 48 h
[16] = test system: OVCAR-3; assay: Growth inhibition of human OVCAR3 cells incubated for 48 hrs by sulforhodamine B assay; assay type: functional; conditions: OVCAR-3, 48 h
[17] = test system: SF-539; assay: Growth inhibition of human SF539 cells incubated for 48 hrs by sulforhodamine B assay; assay type: functional; conditions: SF-539, 48 h
[18] = test system: RXF 631; assay: Growth inhibition of human RXF631L cells incubated for 48 hrs by sulforhodamine B assay; assay type: functional; conditions: RXF 631, 48 h
[19] = test system: U-251; assay: Growth inhibition of human U251 cells incubated for 48 hrs by sulforhodamine B assay; assay type: functional; conditions: U-251, 48 h
[20] = Growth inhibition of human […] incubated for 48 hrs by sulforhodamine B assay; assay type: functional
[21] = test system: SK-OV-3; assay: Growth inhibition of human SKOV3 cells incubated for 48 hrs by sulforhodamine B assay; assay type: functional; conditions: SK-OV-3, 48 h
[22] = test system: MKN-1; assay: Growth inhibition of human MKN1 cells incubated for 48 hrs by sulforhodamine B assay; assay type: functional; conditions: MKN-1, 48 h
[23] = test system: MKN-45; assay: Growth inhibition of human MKN45 cells incubated for 48 hrs by sulforhodamine B assay; assay type: functional; conditions: MKN-45, 48 h
[24] = test system: HT-29; assay: Growth inhibition of human HT-29 cells incubated for 48 hrs by sulforhodamine B assay; assay type: functional; conditions: HT-29, 48 h
[25] = test system: OVCAR-4; assay: Growth inhibition of human OVCAR4 cells incubated for 48 hrs by sulforhodamine B assay; assay type: functional; conditions: OVCAR-4, 48 h
[26] = test system: KM12; assay: Growth inhibition of human KM12 cells incubated for 48 hrs by sulforhodamine B assay; assay type: functional; conditions: KM12, 48 h
[27] = test system: MKN-28; assay: Growth inhibition of human MKN28 cells incubated for 48 hrs by sulforhodamine B assay; assay type: functional; conditions: MKN-28, 48 h
[28] = test system: LOX IMVI; assay: Growth inhibition of human LOXIMVI cells incubated for 48 hrs by sulforhodamine B assay; assay type: functional
[29] = test system: HCT-15; assay: Growth inhibition of human HCT15 cells incubated for 48 hrs by sulforhodamine B assay; assay type: functional; conditions: HCT-15, 48 h
[30] = test system: SF-268; assay: Growth inhibition of human SF268 cells incubated for 48 hrs by sulforhodamine B assay; assay type: functional; conditions: SF-268, 48 h
[31] = test system: HCT-116; assay: Growth inhibition of human HCT116 cells incubated for 48 hrs by sulforhodamine B assay; assay type: functional; conditions: HCT-116, 48 h
[32] = test system: ACHN; assay: Growth inhibition of human ACHN cells incubated for 48 hrs by sulforhodamine B assay; assay type: functional
[33] = test system: SF-295; assay: Growth inhibition of human SF295 cells incubated for 48 hrs by sulforhodamine B assay; assay type: functional; conditions: SF-295, 48 h
[34] = test system: HCC 2998; assay: Growth inhibition of human HCC2998 cells incubated for 48 hrs by sulforhodamine B assay; assay type: functional; conditions: HCC 2998, 48 h
[35] = test system: MKN-7; assay: Growth inhibition of human MKN7 cells incubated for 48 hrs by sulforhodamine B assay; assay type: functional; conditions: MKN-7, 48 h
[36] = Growth inhibition of human BSY1 cells incubated for 48 hrs by sulforhodamine B assay; assay type: functional; conditions: BSY-1, 48 h
[37] = test system: MKN-74; assay: Growth inhibition of human MKN74 cells incubated for 48 hrs by sulforhodamine B assay; assay type: functional; conditions: MKN-74, 48 h
[38] = Growth inhibition of human HBC4 cells incubated for 48 hrs by sulforhodamine B assay; assay type: functional; conditions: HBC4, 48 h
[39] = test system: NCI-H460; assay: Growth inhibition of human NCI-H460 cells incubated for 48 hrs by sulforhodamine B assay; assay type: functional; conditions: NCI-H460, 48 h
[40] = test system: SNB-75; assay: Growth inhibition of human SNB75 cells incubated for 48 hrs by sulforhodamine B assay; assay type: functional; conditions: SNB-75, 48 h
[41] = test system: MCF7; assay: Growth inhibition of human MCF7 cells incubated for 48 hrs by sulforhodamine B assay; assay type: functional; conditions: MCF7, 48 h
[42] = test system: OVCAR-5; assay: Growth inhibition of human OVCAR5 cells incubated for 48 hrs by sulforhodamine B assay; assay type: functional; conditions: OVCAR-5, 48 h
[43] = target: DNA topoisomerase 1 (Homo sapiens) (UniProt P11387); assay: Inhibition of human placenta DNA topoisomerase-1 assessed as decrease in relaxation of supercoiled pUC19 DNA at 200 uM after 30 mins by ethidium bromide staining based agarose gel electrophoresis
Sequence of DNA topoisomerase 1 (Homo sapiens) (P11387 whole entry): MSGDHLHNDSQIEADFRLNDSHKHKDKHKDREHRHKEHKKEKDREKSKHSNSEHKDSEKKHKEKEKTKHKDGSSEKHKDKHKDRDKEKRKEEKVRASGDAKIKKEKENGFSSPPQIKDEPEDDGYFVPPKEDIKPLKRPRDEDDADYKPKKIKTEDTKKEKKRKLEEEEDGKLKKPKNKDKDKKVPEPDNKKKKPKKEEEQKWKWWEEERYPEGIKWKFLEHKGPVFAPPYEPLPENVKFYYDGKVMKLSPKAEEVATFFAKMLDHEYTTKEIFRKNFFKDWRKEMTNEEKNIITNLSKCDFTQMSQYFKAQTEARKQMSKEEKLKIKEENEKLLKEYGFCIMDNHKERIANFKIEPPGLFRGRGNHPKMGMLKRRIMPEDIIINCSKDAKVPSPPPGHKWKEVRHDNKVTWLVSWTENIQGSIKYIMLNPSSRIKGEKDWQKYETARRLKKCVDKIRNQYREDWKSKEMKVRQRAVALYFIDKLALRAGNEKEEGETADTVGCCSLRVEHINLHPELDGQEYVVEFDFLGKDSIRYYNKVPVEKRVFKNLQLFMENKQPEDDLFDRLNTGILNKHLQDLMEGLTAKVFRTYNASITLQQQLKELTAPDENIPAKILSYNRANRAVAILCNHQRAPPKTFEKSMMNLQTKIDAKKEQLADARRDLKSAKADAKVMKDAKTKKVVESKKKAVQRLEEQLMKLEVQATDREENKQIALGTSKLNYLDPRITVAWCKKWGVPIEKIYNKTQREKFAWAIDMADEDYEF

T1 sequence (P11388 whole entry): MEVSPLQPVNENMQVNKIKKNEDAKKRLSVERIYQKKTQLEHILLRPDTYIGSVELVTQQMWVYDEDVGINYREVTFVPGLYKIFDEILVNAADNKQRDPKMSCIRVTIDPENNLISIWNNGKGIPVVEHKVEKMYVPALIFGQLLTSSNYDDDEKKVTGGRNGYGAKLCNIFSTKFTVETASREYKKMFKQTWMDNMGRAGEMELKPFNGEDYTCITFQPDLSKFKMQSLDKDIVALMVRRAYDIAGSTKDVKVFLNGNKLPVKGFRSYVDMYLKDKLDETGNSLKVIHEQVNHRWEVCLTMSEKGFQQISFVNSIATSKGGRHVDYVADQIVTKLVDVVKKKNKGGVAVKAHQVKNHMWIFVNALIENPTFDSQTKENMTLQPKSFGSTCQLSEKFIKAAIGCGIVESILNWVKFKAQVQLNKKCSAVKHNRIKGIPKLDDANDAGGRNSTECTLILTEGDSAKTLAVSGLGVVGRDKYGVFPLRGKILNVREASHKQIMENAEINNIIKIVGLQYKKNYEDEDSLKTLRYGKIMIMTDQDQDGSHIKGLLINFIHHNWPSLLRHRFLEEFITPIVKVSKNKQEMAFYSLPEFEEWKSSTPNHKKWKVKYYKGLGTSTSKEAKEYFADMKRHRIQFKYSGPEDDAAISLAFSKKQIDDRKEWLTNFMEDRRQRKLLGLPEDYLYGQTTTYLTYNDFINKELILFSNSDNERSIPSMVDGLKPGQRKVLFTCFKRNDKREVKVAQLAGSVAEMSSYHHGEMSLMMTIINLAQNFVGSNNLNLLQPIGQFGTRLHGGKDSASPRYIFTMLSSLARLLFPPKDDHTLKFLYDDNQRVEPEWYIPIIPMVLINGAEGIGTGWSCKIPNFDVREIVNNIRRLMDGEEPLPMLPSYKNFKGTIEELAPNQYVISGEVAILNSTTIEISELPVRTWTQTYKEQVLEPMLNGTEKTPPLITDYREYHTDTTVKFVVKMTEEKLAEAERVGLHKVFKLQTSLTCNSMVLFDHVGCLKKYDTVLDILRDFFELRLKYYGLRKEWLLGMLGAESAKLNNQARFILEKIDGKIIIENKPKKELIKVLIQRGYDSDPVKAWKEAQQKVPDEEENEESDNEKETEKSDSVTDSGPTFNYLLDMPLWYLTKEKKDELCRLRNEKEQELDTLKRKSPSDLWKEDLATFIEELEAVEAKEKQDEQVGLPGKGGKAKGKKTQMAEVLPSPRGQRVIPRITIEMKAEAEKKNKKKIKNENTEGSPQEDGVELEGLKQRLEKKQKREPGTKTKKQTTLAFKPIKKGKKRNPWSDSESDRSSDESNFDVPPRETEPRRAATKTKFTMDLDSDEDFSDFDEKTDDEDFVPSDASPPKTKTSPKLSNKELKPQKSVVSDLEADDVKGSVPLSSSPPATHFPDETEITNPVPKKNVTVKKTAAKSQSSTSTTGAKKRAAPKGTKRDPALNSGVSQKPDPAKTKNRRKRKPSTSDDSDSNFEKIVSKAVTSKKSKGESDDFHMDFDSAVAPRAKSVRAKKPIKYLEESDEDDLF

## COc1ccc(C[C@H]2CC(=O)O[C@@H]2CO)cc1OC
[1]
  inhibition: inactive

## Cc1cn([C@H]2C[C@H](Cc3ccc(O)c(O)c3)[C@@H](CO[Si](C)(C)C(C)(C)C)O2)c(=O)[nH]c1=O
[2]
  IC50: 35.2 µM

## COc1cc([C@@H]2c3cc4c(cc3[C@@H](O[C@@H]3O[C@@H]5CO[C@@H](C)O[C@H]5[C@H](O)[C@H]3O)[C@H]3COC(=O)[C@H]23)OCO4)cc(OC)c1O
[3]
  Activity: Active

## COc1ccc(C2([C@H]3C[C@@H](n4cc(C)c(=O)[nH]c4=O)O[C@@H]3CO[Si](C)(C)C(C)(C)C)SCCCS2)cc1OC
[4]
  GI50: 3.63 µM
[5]
  GI50: 5.37 µM
[6]
  GI50: 4.57 µM
[7]
  GI50: 8.32 µM
[8]
  GI50: 12.9 µM
[9]
  GI50: 11 µM
[10]
  GI50: 5.62 µM
[11]
  GI50: 3.39 µM
[12]
  GI50: 5.75 µM
[13]
  GI50: 5.62 µM
[14]
  GI50: 12 µM
[15]
  GI50: 12 µM
[16]
  GI50: 11 µM
[17]
  GI50: 14.1 µM
[18]
  GI50: 17 µM
[19]
  GI50: 7.41 µM
[20]
  GI50: 11 µM
[21]
  GI50: 17 µM
[22]
  GI50: 5.01 µM
[23]
  GI50: 8.32 µM
[24]
  GI50: 6.17 µM
[25]
  GI50: 4.9 µM
[26]
  GI50: 11 µM
[27]
  GI50: 4.9 µM
[28]
  GI50: 8.13 µM
[29]
  GI50: 9.12 µM
[30]
  GI50: 12.9 µM
[31]
  GI50: 5.75 µM
[32]
  GI50: 6.76 µM
[33]
  GI50: 8.32 µM
[34]
  GI50: 12.9 µM
[35]
  GI50: 3.02 µM
[36]
  GI50: 3.31 µM
[37]
  GI50: 4.27 µM
[38]
  GI50: 5.01 µM
[2]
  IC50: 18.5 µM
[39]
  GI50: 5.62 µM
[40]
  GI50: 17 µM
[41]
  GI50: 4.37 µM
[42]
  GI50: 12.9 µM

## COc1ccc(C[C@H]2C[C@H](n3cc(C)c(=O)[nH]c3=O)O[C@@H]2CO[Si](C)(C)C(C)(C)C)cc1OC
[2]
  IC50: 99.1 µM

## COc1ccc(C2([C@H]3C[C@H](n4cc(C)c(=O)[nH]c4=O)O[C@@H]3CO)SCCCS2)cc1OC
[2]
  IC50: 64.5 µM

## COc1ccc(C2([C@H]3CC(=O)O[C@@H]3CO[Si](C)(C)C(C)(C)C)SCCCS2)cc1OC
[2]
  IC50: 55.7 µM

## COc1ccc(C2([C@H]3C[C@H](n4cc(C)c(=O)[nH]c4=O)O[C@@H]3CO[Si](C)(C)C(C)(C)C)SCCCS2)cc1OC
[4]
  GI50: 2.29 µM
[5]
  GI50: 4.68 µM
[6]
  GI50: 3.8 µM
[7]
  GI50: 3.89 µM
[8]
  GI50: 5.5 µM
[9]
  GI50: 3.72 µM
[10]
  GI50: 2.69 µM
[11]
  GI50: 2 µM
[12]
  GI50: 2.51 µM
[13]
  GI50: 3.31 µM
[14]
  GI50: 3.72 µM
[15]
  GI50: 4.47 µM
[16]
  GI50: 3.72 µM
[17]
  GI50: 2.19 µM
[18]
  GI50: 4.57 µM
[19]
  GI50: 3.8 µM
[43]
  inhibition: inactive
[20]
  GI50: 3.47 µM
[21]
  GI50: 5.25 µM
[22]
  GI50: 2.29 µM
[23]
  GI50: 3.31 µM
[24]
  GI50: 3.89 µM
[25]
  GI50: 2.88 µM
[26]
  GI50: 4.07 µM
[27]
  GI50: 3.31 µM
[28]
  GI50: 3.24 µM
[29]
  GI50: 4.07 µM
[30]
  GI50: 6.46 µM
[31]
  GI50: 3.63 µM
[32]
  GI50: 2.51 µM
[33]
  GI50: 3.72 µM
[34]
  GI50: 3.31 µM
[35]
  GI50: 2.29 µM
[36]
  GI50: 1.82 µM
[37]
  GI50: 3.24 µM
[38]
  GI50: 3.8 µM
[2]
  IC50: 8.1 µM
[39]
  GI50: 3.63 µM
[40]
  GI50: 10 µM
[41]
  GI50: 3.31 µM
[42]
  GI50: 2.88 µM
